One may read the logD as lipophilicity at a set pH, counting ionised and neutral species. The term logP denotes the decadic logarithm of the partition coefficient of the neutral form, usually between octanol and water.

The nature of series [1]: Affinity constant log K3 value for Fe(III) complex. The series is classed as ADME. In short, it runs like this: (§1)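 Spectrophotometric titration of Fe(III) with ligand at a ligand:iron ratio of about 10:1, with 0.2 M KOH added by programmed autoburette. Full spectra were recorded across pH, e.g. 1.59–10.05 with [Fe(III)] = 1.8×10^-4 M. Cumulative stability constants were optimized by non-linear least-squares regression using the predetermined pKa values, electrode slope and electrode zero.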

Series [2] in a line: Affinity constant log K2 value for Fe(III) complex. It is filed as ADME. The procedure, abridged: as §1
Series [3] concerns Rattus norvegicus. As to the kind of experiment: (§2) Compound was tested in vivo for Iron mobilization efficacy against hepatocytes in normal fasted rats (loaded with [59Fe]-Ferritin). The series is classed as functional, Hepatocyte. Further details: concentration or dose not given beside the values. In short, it runs like this: (§3)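 Fasted normal rats (190–230 g) received [59Fe]ferritin by tail vein to label hepatocyte iron. One hour later chelator was given orally at 450 µmol/kg; controls received an equal volume of water. Rats were kept in metabolic cages, with food allowed 1 h after dosing and water unrestricted. At 24 h, liver and GI tract plus feces were gamma-counted. Mean ± SD, n=5.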

A short description of series [4]: Affinity constant log beta-3 value for Fe(III) complex. The series is classed as ADME. In short, it runs like this: as §1
Series [5] is described as follows: Ligand pka1 value was investigated by potentiometric titration. It is filed as physicochemical. The note with it: read-out: pKa1. In short, it runs like this:
(§4)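 Simultaneous potentiometric and UV/vis titration in 0.1 M KCl (25 mL), acidified with 0.2 M HCl and titrated with 0.2 M KOH in 0.01-mL increments. Run at 25 ± 0.5 °C under argon. Electrode zero was set by a blank titration using Gran's plot. pKa values came from non-linear least-squares regression, accurate to ±0.02 pH unit.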

A short description of series [6]: pFe3+ (negative logarithm of the concentration of the free Iron(III) in solution) of the compound. It is filed as ADME. The procedure, abridged:
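pFe3+ is the negative log of free Fe(III), calculated from the ligand pKa values and Fe(III) stability constants at total ligand 10^-5 M, total iron 10^-6 M, pH 7.4.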

Series [7] can be described thus: Partition coefficient (logD7.4). It is filed as physicochemical. The conditions noted are these: octanol/water, pH 7.4. The procedure, abridged:
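Partitioning between 1-octanol and 50 mM MOPS buffer pH 7.4 (mutually saturated) in an automated continuous-flow filter-probe system. Compound was dissolved in buffer to an absorbance of 0.5–1.5 at ~280 nm. The aqueous phase was separated by a hydrophilic cellulose filter and monitored spectrophotometrically. D7.4 was calculated after each octanol addition.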

Series [8] can be described thus: Partition coefficient (logP). It is filed as physicochemical. The conditions noted are these: octanol/water.
Series [9] is described as follows: Ligand pka2 value was investigated by potentiometric titration. The series is classed as physicochemical. The conditions noted are these: read-out: pKa2. In short, it runs like this: as §4
The test system of series [10] is Rattus norvegicus. Nature of the series: Compound was tested in vivo for Iron mobilization against hepatocytes in normal fasted rats (loaded with [59Fe]-Ferritin). The series is classed as functional, Hepatocyte. The procedure, abridged: as §3
Series [11] can be described thus: Affinity constant log K1 value for Fe(III) complex. It is filed as ADME. In short, it runs like this: as §1
Series [12] is described as follows: Ligand pka1 value was investigated by spectrophotometric titration. It is filed as physicochemical. The note with it: read-out: pKa1. The procedure, abridged:
as §4

Series [13] has as its system Rattus norvegicus. Nature of the series: Compound was tested in vivo for Iron mobilization against hepatocytes in normal fasted rats ( loaded with [59Fe]-Ferritin). It is filed as functional, Hepatocyte. The procedure, abridged:
as §3

For series [14], the system named is Rattus norvegicus. The series is described as §2. The series is classed as functional, Hepatocyte. The procedure, abridged: as §3
Series [15] deals with Rattus norvegicus. As to the kind of experiment: Compound was tested in vivo for Iron mobilization efficacy against hepatocytes in normal fasted rats(loaded with [59Fe]-Ferritin). It is filed as functional, Hepatocyte. In short, it runs like this:
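Normal fasted rats (190–230 g); hepatocyte iron labelled with [59Fe]ferritin given by tail vein. One hour later, chelator 450 µmol/kg was given orally; controls received an equivalent volume of water. Rats were housed in individual metabolic cages with urine and feces collected. Killed 24 h after ferritin; liver and GI tract with contents and feces were gamma counted. Means ± SD, n=5.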

A short description of series [16]: Ligand pka2 value was investigated by spectrophotometric titration. The series is classed as physicochemical. The conditions noted are these: read-out: pKa2. In short, it runs like this:
as §4

Take `Cc1cc(=O)c(O)c(C(C)O)n1C` (stereo not drawn): in series [1], the “Log K3” value was 9.05. The “Log K2” value in series [2] was found to be 11.09. In the series on Rattus norvegicus [3], this molecule gave an Efficacy of 44.5%. In addition, the “Log beta3” value in [4] came to 35.5. Also, the pKa in series [5] was 3.54; in [9], 8.99. The molecule also had a pFe3 in series [6] of 21.5. Also, the logD in [7] is -0.606. In addition, the logP in series [8] was -0.606. Also, the Iron mobilization with Rattus norvegicus [10] is listed as 48.4%. In addition, the “Log K1” value in series [11] is on record as 15.38.

In the case of `O=c1ccn(CCCO)c(CO)c1O`, in series [1], the “Log K3” value came to 9.57. Also, the “Log K2” value in series [2] was 10.01. For the same molecule, in the series with Rattus norvegicus [3], the Efficacy came out at 7.8%. For the same molecule, in series [4], the “Log beta3” value turned out to be 35.3. Besides, the pKa in series [5] worked out at 3.02; in [9], 9.29. Besides, the pFe3 in series [6] amounted to 20.7. Moreover, the logD in [7] was -1.25. In series [8], the logP is -1.25. In the series on Rattus norvegicus [10], this molecule registered an Iron mobilization of 11.7%. Moreover, in series [11], the “Log K1” value stood at 15.67.

As for `Cc1cc(=O)c(O)c(CO)n1C`, the “Log K3” value in series [1] turned out to be 9.55. In addition, the “Log K2” value in [2] came out at 11.57. In the series with Rattus norvegicus [3], this molecule returned an Efficacy of 0.6%. In series [4], the “Log beta3” value stood at 35.5. Further, the results for the pKa in [5] and in series [9] were 3.32 and 9.44, respectively. In series [6], this molecule showed a pFe3 of 20.4. In addition, the logD in series [7] is -1.01. The logP in series [8] is -1.01. Moreover, the Iron mobilization with Rattus norvegicus [10] stood at 4.5%. Besides, the “Log K1” value in [11] worked out at 14.39.

With `CCC(O)c1c(O)c(=O)cc(C)n1C` (stereo not drawn), the “Log K3” value in [1] was determined as 9.05. Further, in series [2], the “Log K2” value was 11.48. In addition, the results for the pKa in series [12], in series [5] and in series [9] were 3.78, 3.76 and 9, respectively. For the same molecule, the Efficacy in the series with Rattus norvegicus [3] was 56.5%. The “Log beta3” value in series [4] turned out to be 35. The molecule also had a pFe3 in series [6] of 21. Moreover, the logD in series [7] is -0.134. Besides, in series [8], the log partition coefficient (logP) is -0.134. The Iron mobilization in the series with Rattus norvegicus [10] is reported as 60.4%. Also, the “Log K1” value in [11] was determined as 14.5.

Molecule `Cc1c(O)c(=O)ccn1CCCOC(=O)c1ccccc1` displayed an Efficacy in the series with Rattus norvegicus [3] of 32.5%. For the same molecule, the logD in [7] is 1.25. Moreover, the logP in series [8] stood at 1.25.

In the series on Rattus norvegicus [3], `CCc1c(O)c(=O)ccn1CCOC(=O)C(C)(C)C` displayed an Efficacy of 19.1%. This molecule also gave a logD in series [7] of 1.16. Besides, the logP in series [8] turned out to be 1.16.

Consider `CC(O)c1c(O)c(=O)ccn1CCCO` (stereo not drawn), for which the “Log K3” value in series [1] is 8.87. The “Log K2” value in series [2] is listed as 10.87. In the series on Rattus norvegicus [3], this molecule yielded an Efficacy of 10.6%. Also, the “Log beta3” value in series [4] was determined as 34.7. Moreover, the pKa came out at 2.98 in series [5] and 8.72 in series [9]. Besides, the pFe3 in [6] stood at 21.5. In addition, the logD in [7] is -1.12. Further, the logP in [8] is -1.12. The molecule also showed an Iron mobilization with Rattus norvegicus [10] of 14.5%. For the same molecule, the “Log K1” value in [11] turned out to be 14.93.

`CCc1c(O)c(=O)ccn1CCO` had an Efficacy with Rattus norvegicus [3] of 12.9%.

`CCc1c(O)c(=O)ccn1CC`: in series [1], the “Log K3” value is recorded as 9.84. In series [2], the “Log K2” value is recorded as 11.76. In the series with Rattus norvegicus [3], this molecule yielded an Efficacy of 55.8%. For the same molecule, the “Log beta3” value in series [4] was 36.8. In addition, the figures for the pKa in [5] and in series [9] were 3.81 and 9.93, respectively. This molecule also returned a pFe3 in series [6] of 19.7. For the same molecule, the “Log K1” value in series [11] came out at 15.2.

Take `CCn1ccc(=O)c(O)c1CO`: the “Log K3” value in series [1] was found to be 9.43. Besides, the “Log K2” value in series [2] was determined as 11.16. The molecule further showed an Efficacy in the series with Rattus norvegicus [3] of 29.4%. For the same molecule, the “Log beta3” value in series [4] came out at 35.3. For the same molecule, the values for the pKa in series [5] and in series [9] were 2.8 and 9.27, respectively. The molecule further displayed a pFe3 in series [6] of 21. Further, the logD in [7] was -0.854. Moreover, the log partition coefficient (logP) in series [8] is -0.854. The “Log K1” value in series [11] was determined as 14.66. Moreover, the Iron mobilization in the series on Rattus norvegicus [13] was 33.3%.

On to `CCn1ccc(=O)c(O)c1C(C)O` (stereo not drawn), for which the “Log K3” value in [1] was 8.9. In addition, the Iron mobilization in the series on Rattus norvegicus [14] amounted to 54.5%. Also, the “Log K2” value in [2] turned out to be 10.97. Further, the Efficacy with Rattus norvegicus [3] is 50.6%. In series [4], the “Log beta3” value came to 35.1. Also, the pKa in [5] worked out at 3.03; in series [9], 8.77. For the same molecule, the pFe3 in series [6] amounted to 21.4. In addition, the logD in series [7] was -0.575. Besides, in [8], the logP is -0.575. The “Log K1” value in series [11] is reported as 15.21.

With `O=C(OCCCn1ccc(=O)c(O)c1CO)c1ccccc1`, in the series on Rattus norvegicus [3], the Efficacy was found to be 52.1%. Moreover, the logD in series [7] is 0.749. This molecule had a logP in [8] of 0.749. Moreover, the Iron mobilization in the series on Rattus norvegicus [10] is 56%.

Consider `CCn1c(C)cc(=O)c(O)c1CO`, for which the “Log K3” value in series [1] is listed as 9.64. Besides, the “Log K2” value in [2] amounted to 11.6. This molecule came in with an Efficacy in the series with Rattus norvegicus [3] of 9%. Moreover, in series [4], the “Log beta3” value stood at 35.6. For the same molecule, the pKa amounted to 3.29 in series [5] and 9.45 in series [9]. The pFe3 in series [6] amounted to 20.4. In addition, the logD in series [7] was -0.652. In addition, the logP in series [8] is -0.652. In addition, in the series on Rattus norvegicus [10], the Iron mobilization is 12.9%. The “Log K1” value in series [11] came to 14.37.

For `Cc1c(O)c(=O)ccn1C` [DEFERIPRONE], the “Log K3” value in [1] is 9.69. In series [2], the “Log K2” value is on record as 12.19. Moreover, the “Log beta3” value in [4] is reported as 36.4. In series [6], this molecule registered a pFe3 of 19.4. In the series on Rattus norvegicus [15], this molecule displayed an Efficacy of 9.5%. In [9], the pKa amounted to 9.77. For the same molecule, the “Log K1” value in [11] came to 14.56.

Turning to `Cn1ccc(=O)c(O)c1CO`, the “Log K3” value in [1] amounted to 9.58. Also, the “Log K2” value in [2] was found to be 11.27. In the series with Rattus norvegicus [3], this molecule returned an Efficacy of 4.6%. The “Log beta3” value in [4] is 35.3. Moreover, the results for the pKa in [5], in [9] and in series [16] were 2.92, 9.11 and 9.11, respectively. Besides, in series [6], the pFe3 stood at 20.9. The pH-dependent lipophilicity (logD) in series [7] was -1.32. The logP in [8] was -1.32. The Iron mobilization with Rattus norvegicus [10] was determined as 8.44%. Also, the “Log K1” value in [11] amounted to 14.47.

With `Cc1c(O)c(=O)ccn1CCCO`, in the series on Rattus norvegicus [3], the Efficacy came to 26%.

The record behind these values is ChEMBL document CHEMBL1132479, “Synthesis, physicochemical characterization, and biological evaluation of 2-(1'-hydroxyalkyl)-3-hydroxypyridin-4-ones: novel iron chelators with enhanced pFe(3+) values” (J Med Chem, 1999).
